How the values were obtained:
[1] = system: A549; experiment: In vitro cytotoxicity against human A549 cells assessed as growth inhibition by MTT assay; type: functional, cell-based
How it was run: (§1)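 Human tumour lines A549 (alveolar adenocarcinoma), HeLa (cervical), MDA-MB-231 and MCF7 (breast adenocarcinoma), plus normal embryonic kidney HEK293, all ATCC-sourced, grown in 96-well plates. Growth inhibition read as cell-mediated reduction of tetrazolium salt (MTT) to formazan, with doxorubicin as standard. IC50 (µM) calculated from absorbance dose-response curves.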

[2] = system: HeLa; experiment: In vitro cytotoxicity against human HeLa cells assessed as growth inhibition by MTT assay; type: functional, cell-based; how it was run: as §1
[3] = system: MDA-MB-231; experiment: In vitro cytotoxicity against human MDA-MB-231 cells assessed as growth inhibition by MTT assay; type: functional, cell-based; how it was run: as §1
[4] = system: HEK293; experiment: In vitro cytotoxicity against HEK293 cells assessed as growth inhibition by MTT assay; type: cell-based; conditions: Homo sapiens; how it was run: as §1
[5] = system: MCF7; experiment: In vitro cytotoxicity against human MCF7 cells assessed as growth inhibition by MTT assay; type: functional, cell-based; how it was run: as §1

Compound	IC50 [1] [µM]	IC50 [2] [µM]	IC50 [3] [µM]	IC50 [4] [µM]	IC50 [5] [µM]
O=c1oc2ccccc2c2c1CCCc1ccccc1-2	3.35	14.1	16.8	> 200	9.63
Cc1cc2c(cc1C)-c1c(c(=O)oc3ccc(Cl)cc13)CCC2	10.8	12.7	13.3	> 200	15.8
COc1cc2c(cc1OC)-c1c(c(=O)oc3ccccc13)CCC2	> 200	6.72	4.87	> 200	> 200
COc1cccc2c1C(=O)c1c(O)c3c(c(O)c1C2=O)C[C@@](O)(C(=O)CO)C[C@@H]3O[C@H]1C[C@H](N)[C@H](O)[C@H](C)O1 [DOXORUBICIN]	–	–	–	> 200	–
